Screening data as filed in PubChem BioAssay.
LANA-nucl inh: LANA-nucleosome interaction inhibition | AID 720717 | FITC-LANA1-23 / chicken nucleosome fluorescence polarization; stronger effect = lower value | 0.3% of 51,000 active | z-score (test concentration not listed);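 active = both repeat wells score below -2 in polarization z-score versus plate sample wells, excluding overly bright wells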
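Assay system: purified chicken nucleosomes with FITC-labelled LANA N-terminal peptide (1-23) / Probe or stimulus: 50 nM FITC-LANA1-23 probe / Compound dosing: pin-transferred compound, 100 nL / Times: compound with peptide–nucleosome mix 10–45 min at room temperature / Technique: fluorescence polarization, 480 nm excitation, 535 nm parallel and perpendicular emission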
Ab BasE inh: inhibitors of Acinetobacter baumannii siderophore enzyme BasE. purified BasE, fluorescence polarization binding displacement. inhibition, % (test concentration not listed). 0.1% of 84,000 active. AID 485350; in the data active = inhibition above about 25%, passing the limit was not always enough;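 note: 0% = negative plate control signal and 100% = positive plate control signal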
An asterisk follows results filed as active; / = no result given; ! = repeats disagree. Only a selection was taken, and hits are over-represented in it overall.

SMILES | LANA-nucl inh | Ab BasE inh
COCCNS(=O)(=O)c1c(C)nc2sccn2c1=O | -1.11 | 0.9
Cc1[nH]n(-c2ccccc2)c(=O)c1C=Nc1ccc(O)cc1 | / | 52.6*
COc1cccc2c1C(=O)c1c(O)c3c(c(O)c1C2=O)C[C@@](O)(C(C)=O)C[C@@H]3O[C@H]1C[C@H](N)[C@H](O)[C@H](C)O1 | -8.31* | /
O=C1C=CC(=O)c2c(Cl)ccc(Cl)c21 | -0.036 | 79.9*
O=C(Cn1cc(/C=C2\NC(=S)N(c3ccccc3)C2=O)c2ccccc21)NCc1ccco1 | -2.29* | 13.2
COc1ccccc1C1C=C(c2cccnc2)Nc2nc3ccccc3n21 (stereo not drawn) | -4.8* | 28.8
O=C(NCc1ccccc1)c1cccc(Cl)c1 | -0.356 | -2.7
C=CCn1c(=O)[nH]c2nc3cc(N=CN(C)C)ccc3nc2c1=O | -5.8* | 26.0
CC[C@@]1(O)C[C@H](O[C@H]2C[C@H](N(C)C)[C@H](O[C@H]3C[C@H](O)[C@H](O[C@H]4CCC(=O)[C@H](C)O4)[C@H](C)O3)[C@H](C)O2)c2c(cc3c(c2O)C(=O)c2c(O)cccc2C3=O)[C@H]1C(=O)OC | 0.192 | /
Cc1cc(C)nc(C(=O)N/N=C/c2cc(C)n(C3CCCC3)c2C)n1 | / | 1.6
CN(CCC#N)c1ccc(/C=C2/N=C(c3ccccc3)OC2=O)cc1 | 2.93 | /
O=C(c1ccccc1)N(Cc1nc(-c2ccccc2)no1)C1CCCCC1 | -1.82 | 1.6
O=c1ccc(-c2ccccc2)nn1Cc1ccncc1 | -1.27 | 76.6*
CCOC(=O)c1c(NC(=S)NC(=O)c2c(I)cnn2C)sc2c1CCC(C)C2 (stereo not drawn) | -0.521 | -0.1
O=C(Cn1cc(/C=N/NC(=S)Nc2ccccc2)c2ccccc21)NCc1ccco1 | -0.956 | 0.2
CCn1c(=O)c2c3c(sc2n2c(=S)[nH]nc12)CCCC3 | 0.391 | -1.5
Cc1cc(NCCN(C)C)c2ccccc2n1 | -2.16* | 2.6
O=C(Nc1ccccc1)N(Cc1nc(-c2ccccc2)no1)C1CCCCC1 | -2.13* | 1.8
Cn1nccc1C(N)c1ccccc1 (stereo not drawn) | -0.528 | 25.5*
CC(C)c1c(Br)c(=O)oc2c3c4c(cc12)CCCN4CCC3 | / | 21.0
CC1CC(C)CN(Cc2cc(Cl)c(O)c(Cl)c2)C1 (stereo not drawn) | 0.874 | /
O=C1c2c(O)ccc(O)c2C(=O)c2c(NCCNCCO)ccc(NCCNCCO)c21 | -9.06* | 0.9
CCOC(=O)C1=C(c2ccccc2)Nc2ncnn2C1c1ccncc1 (stereo not drawn) | -1.13 | 2.3
O=c1ccc(-c2ccc(S(=O)(=O)NCCC3=CCCCC3)s2)n[nH]1 | / | 2.3
Cc1ccc(OCC(=O)NCc2ccc(C(=O)O)cc2)cc1C | 0.147 | -2.7
SMILES | LANA-nucl inh | Ab BasE inh
CCN(CC)c1ccc(/C=N/N(CCC#N)C2=NS(=O)(=O)c3ccccc32)cc1 | -8.37* | 10.7
CCC(C)NC(=O)Cn1ncc2c1-c1ccccc1OC2 (stereo not drawn) | -1.7 | -1.5
CC(=O)Nc1ccc(C(=O)N/N=C/c2ccc(C)o2)cc1 | -0.637 | 0.1
CCCN1COc2ccc3c(C)cc(=O)oc3c2C1 | 0.548 | 1.4
COc1cccc2c1C(=O)c1c(O)c3c(c(O)c1C2=O)C[C@@](O)(C(=O)CO)C[C@@H]3O[C@H]1C[C@H](N)[C@@H](O)[C@H](C)O1 | -11.4 | /
CC(NC(=O)c1ccc(Br)cc1)C1CCCO1 (stereo not drawn) | 0.8 | 0.7
Cc1ccc(NC(=O)/C(C#N)=N/Nc2ccc(C(=O)O)cc2)c(C)c1 | / | 3.9
O=C1c2ccccc2-c2n[nH]c3cccc1c23 | -1.98*! | 8.7
O=C(O)c1ccccc1O | 0.213 | -1.4
Cc1nc2ccn(Cc3cccnc3)c(=O)c2cc1C(=O)NCCCc1ccco1 | -2.12* | 2.8
CCC(C)c1ccc(O)c(NC(=O)c2cccnc2)c1 (stereo not drawn) | / | -0.2
Cc1ccccc1OCC1=NN2C(=N)/C(=C\c3ccc(SCc4ccco4)o3)C(=O)N=C2S1 | 3.1 | -2.9
CC(=O)[C@]1(O)Cc2c(O)c3c(c(O)c2[C@@H](O[C@H]2C[C@H](N)[C@H](O)[C@H](C)O2)C1)C(=O)c1ccccc1C3=O | -10.3*! | /
O=c1c(-c2ccc(Oc3ccccc3)cc2)[n+]([O-])c2ccccc2n1O | 0.258 | 0.4
O=C(NCCc1ccccc1)C1CCC(=O)N1Cc1ccc(F)cc1 (stereo not drawn) | 0.186 | 0.5
Cc1ccc(C)n1-c1ccsc1C(=O)CC#N | -0.221 | /
CSc1ncccc1C(=O)NCCOc1ccccc1 | / | 0.6
CN(C)c1ccc(/C=N/O)c(N(C)C)c1C#N | -0.563 | /
N#CCCn1cc(C(=O)CSc2ccccn2)c2ccccc21 | / | 32.3*
CCN(CC)c1ncc(Br)cn1 | 0.652 | -0.8
C/C(=C\C(=O)c1cccnc1)Nc1ccccc1O | 0.054 | 29.6*
O=C(O)c1ccccc1-c1ccccc1C(=O)O | 1.32 | -1.7
Cn1c(=O)c2nc3ccc(N=Cc4c(O)n(Cc5ccccc5)c(=O)[nH]c4=O)cc3nc2n(C)c1=O | -2.29* | 17.7
CCOC(=O)c1ccc(-c2ccc(/C=C(\C#N)C(=O)NCc3cccs3)o2)cc1 | 0.511 | -0.7
CC(C)C(=O)N1CCCSC1=Nc1ccccc1 | / | 0.1
SMILES | LANA-nucl inh | Ab BasE inh
Cc1ccc2nc(COC(=O)Cc3ccsc3)cc(=O)n2c1 | / | -0.4
COc1ccc(SCC(=O)c2cn(CCC#N)c3ccccc23)cc1 | / | -2.5
Cc1ccccc1OCC1=NN2C(=N)/C(=C/c3ccc(N(C)C)cc3)C(=O)N=C2S1 | -4.76* | 11.0
CC(C)CC(C(=O)Nc1cc(C(F)(F)F)ccc1N1CCOCC1)N1C(=O)C2CC=CCC2C1=O (stereo not drawn) | / | -2.4
CN=C(Nc1ccc(C(=O)NC)cc1)c1ccccc1 | / | 0.0
Cc1ccc(/C=N/c2sccc2C#N)cc1 | -6.48* | /
COc1ccc(S(=O)(=O)c2ccc(O)cc2)cc1 | 0.132 | 51.2*
CC(C)c1ccc(C2=CC(=O)C=CC2=O)cc1 | 0.662 | 2.3
CCOC(=O)c1cc(-c2ccc(N(CC)CC)cc2)no1 | -4.77* | 5.2
CC(=O)Nc1ccc(-c2nc3cc(C)ccc3o2)cc1 | -0.911 | 0.5
N[C@@H](C(=O)N[C@@H]1C(=O)N2C(C(=O)O)=C(CSc3cn[nH]n3)CS[C@H]12)c1ccc(O)cc1 (tested in a mixture with another compound) | -0.091 | /
CN(C)c1ccc2c3c(cccc13)C(=O)N(c1nc3ccccc3n1C)C2=O | -0.971 | 0.3
COc1cccc2c1C(=O)c1c(O)c3c(c(O)c1C2=O)C[C@@](O)(C(=O)CO)C[C@@H]3O[C@H]1C[C@H](N)[C@H](O)[C@H](C)O1 | -8.45*! | 15.3
O=c1[nH]c2c(s1)C1c3ccccc3OC3CCCC(S2)C31 (stereo not drawn) | -9.75* | 7.8
C=CCn1c(=O)[nH]c2nc3cc(NC(=O)CC)ccc3nc2c1=O | -1.47 | 18.8
CC(=O)Nc1ccc(N/C(C)=C/C(=O)c2cccnc2)cc1 | -0.393 | 38.5*
CNC(=O)c1cccn1-c1nnc(N2CCCCC2)s1 | / | 2.8
O=C(O)CC12CC3CC(C1)CC(CC(=O)O)(C3)C2 | / | -0.4
O=C(O)COc1c(I)cc(Cl)c2cccnc12 | / | -0.4
Cn1nc(-c2ccccc2)ccc1=O | -0.683 | 3.0
COC(=O)c1cc(-c2ccc(C)cc2)no1 | 0.407 | 1.2
COc1ccc(-c2cc(-c3ccco3)nn2-c2nc(-c3ccc(Cl)cc3)cs2)cc1 | / | -1.3
CCSC1=NC2(CCCCC2)Nc2ccccc21 | / | 0.4
N#CCCN(/N=C/c1ccccc1)C1=NS(=O)(=O)c2ccccc21 | / | 2.5
CC(=O)Nc1ccc2oc(C)nc2c1 | 1.06 | 36.6*
CCOc1cccc(CO)c1OCc1ccccc1 | / | 2.7
Cc1cc(NCCNc2ccccc2)c2ccc3ccccc3c2n1 | / | -13.1
COc1ccc(OC)c(/C=N/c2ncn[nH]2)c1 | -0.243 | -0.1
